# Measurements published in ChEMBL document CHEMBL1146510, “New cytotoxic naphthopyrane derivatives from Adenaria floribunda” (2004).
# Tests used:
# Type in all cases: functional
# MCF7 = experiment: Cytotoxicity against human MCF7 cells
# Outline: (§1)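 Human cancer cell lines tested: MCF-7 (breast), H-460 (lung) and SF-268 (central nervous system). Cytotoxicity was run by a previously published cell-line screening method. The same three lines were used to follow activity through fractionation.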
# SF-268 = experiment: Cytotoxicity against human SF268 cells; outline: as §1
# NCI-H460 = experiment: Cytotoxicity against human H460 cells; outline: as §1
Structure (SMILES),GI50 (MCF7),GI50 (SF-268),GI50 (NCI-H460)
COc1c(CC=C(C)C)c(O)c2c(O)c3c(cc2c1CC=C(C)C)O[C@H](C)CC3=O [ADENAFLORINE A],0.24 µg/mL,0.13 µg/mL,0.16 µg/mL
COc1c(CC=C(C)C)c(O)c2c(O)c3c(=O)cc(C)oc3cc2c1CC=C(C)C [ADENAFLORINE B],4.3 µg/mL,3.9 µg/mL,2.9 µg/mL
CC(=O)c1c2c(c3cc(OCC=C(C)C)c(CC=C(C)C)c(O)c3c1O)C=CC(C)(C)O2 [ADENAFLORINE C],1.2 µg/mL,1.4 µg/mL,1.1 µg/mL
CC(=O)c1c(O)c(CC=C(C)C)c2cc(OCC=C(C)C)c3c(c2c1O)OC(C)(C)C=C3 [ADENAFLORINE D],> 10 µg/mL,> 10 µg/mL,9.3 µg/mL
